Assay results taken from ChEMBL document CHEMBL1132384, “Design, synthesis, and evaluation of chromen-2-ones as potent and selective human dopamine D4 antagonists” (J Med Chem, 1999).
The source made the active and inactive calls. The calls are words filed in the database; no cut-off is given here.

Assays:
D(4) dopamine receptor = molecular target: T1, D(4) dopamine receptor (Homo sapiens, UniProt P21917); assay: Binding affinity using [3H]spiperone displacement from cloned human Dopamine receptor D4.2 expressed in CHO-K1 cells; format: cell-based
T1 sequence (P21917 whole entry): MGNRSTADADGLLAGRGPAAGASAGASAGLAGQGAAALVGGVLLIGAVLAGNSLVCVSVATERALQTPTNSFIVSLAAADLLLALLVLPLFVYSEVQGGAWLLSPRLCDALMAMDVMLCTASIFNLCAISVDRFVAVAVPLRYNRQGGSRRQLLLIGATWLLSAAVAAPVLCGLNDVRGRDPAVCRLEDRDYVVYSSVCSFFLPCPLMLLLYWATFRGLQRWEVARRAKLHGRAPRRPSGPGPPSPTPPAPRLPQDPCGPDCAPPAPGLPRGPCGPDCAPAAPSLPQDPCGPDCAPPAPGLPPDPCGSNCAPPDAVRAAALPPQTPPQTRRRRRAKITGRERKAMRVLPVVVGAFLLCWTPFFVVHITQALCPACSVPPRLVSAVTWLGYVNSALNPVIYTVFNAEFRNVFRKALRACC

[1] = molecular target: 5-hydroxytryptamine receptor 2A (Bos taurus, UniProt Q75Z89); assay: Compound was tested for binding affinity using [3H]ketanserin against 5-hydroxytryptamine 2 receptor
Chain of 5-hydroxytryptamine receptor 2A (Q75Z89 whole entry): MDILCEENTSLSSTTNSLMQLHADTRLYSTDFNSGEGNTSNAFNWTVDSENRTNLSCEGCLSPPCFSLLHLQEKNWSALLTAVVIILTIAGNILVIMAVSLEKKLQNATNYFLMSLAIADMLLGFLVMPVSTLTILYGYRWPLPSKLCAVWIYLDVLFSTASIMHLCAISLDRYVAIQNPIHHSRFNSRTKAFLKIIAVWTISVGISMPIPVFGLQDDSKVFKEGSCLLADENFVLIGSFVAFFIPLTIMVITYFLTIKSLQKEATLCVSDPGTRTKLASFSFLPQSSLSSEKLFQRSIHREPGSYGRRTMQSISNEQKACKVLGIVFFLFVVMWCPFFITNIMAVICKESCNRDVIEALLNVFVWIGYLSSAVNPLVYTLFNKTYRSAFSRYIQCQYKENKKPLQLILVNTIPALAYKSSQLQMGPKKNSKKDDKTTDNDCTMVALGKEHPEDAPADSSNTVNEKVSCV

Rattus norvegicus [2] = assay: Behavioral effect expressed as inhibition of amphetamine-stimulated locomotor activity in rats, ip; format: functional
[3] = molecular target: T2, D(4) dopamine receptor (Homo sapiens) (UniProt P21917); assay: Compound was tested for the inhibition of [3H]thymidine uptake in CHO p-5 cells transfected with human Dopamine receptor D4.2; format: functional, cell-based
T2 sequence (whole entry): T1 sequence (P21917 whole entry)
Summary of the method: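 Antagonism of quinpirole (full agonist) stimulated mitogenesis in CHO cells expressing human D4.2. After 18 h, [3H]thymidine 0.25 μCi/well for 2 h, trypsin 1 h, then filtered and counted. Intrinsic activity taken relative to quinpirole; IC50 derived.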

Rattus norvegicus [4] = assay: Compound was tested for the levels of hippocampal dopamine synthesis in rat after a dosage of 10 mg/kg intraperitoneally and expressed as % of control animals; format: functional, Hippocampus; settings: route intraperitoneal
D(3) dopamine receptor = D(3) dopamine receptor (Homo sapiens, UniProt P35462); assay: Compound was tested for binding affinity using [3H]spiperone against cloned human Dopamine receptor D3 expressed in CHO-K1 cells; format: cell-based
Chain of D(3) dopamine receptor (P35462 whole entry): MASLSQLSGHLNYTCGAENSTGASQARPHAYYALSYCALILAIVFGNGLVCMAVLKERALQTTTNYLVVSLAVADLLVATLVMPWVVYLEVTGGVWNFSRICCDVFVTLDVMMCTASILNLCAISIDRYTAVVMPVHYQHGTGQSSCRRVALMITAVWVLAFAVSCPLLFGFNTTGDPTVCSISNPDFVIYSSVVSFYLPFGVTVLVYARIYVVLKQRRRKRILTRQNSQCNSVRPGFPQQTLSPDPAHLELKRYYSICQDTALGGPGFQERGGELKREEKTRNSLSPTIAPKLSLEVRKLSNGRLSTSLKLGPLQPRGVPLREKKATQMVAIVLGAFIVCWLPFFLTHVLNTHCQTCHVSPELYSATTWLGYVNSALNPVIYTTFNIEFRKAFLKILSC
Summary of the method: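 Cloned human receptors expressed in CHO-K1 cells, displacement of [3H]spiperone; Ki from six concentrations run in triplicate, nonlinear regression.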

Rattus norvegicus [5] = assay: Behavioral effect expressed as inhibition of spontaneous motor activity in rats, ip; NA=Not active; format: functional, organism-based
[6] = molecular target: T3, 5-hydroxytryptamine receptor 1A (Mus musculus, UniProt Q64264); assay: Compound was tested for binding affinity using [3H]8-OH-DPAT against 5-hydroxytryptamine 1A receptor
T3 sequence (Q64264 whole entry): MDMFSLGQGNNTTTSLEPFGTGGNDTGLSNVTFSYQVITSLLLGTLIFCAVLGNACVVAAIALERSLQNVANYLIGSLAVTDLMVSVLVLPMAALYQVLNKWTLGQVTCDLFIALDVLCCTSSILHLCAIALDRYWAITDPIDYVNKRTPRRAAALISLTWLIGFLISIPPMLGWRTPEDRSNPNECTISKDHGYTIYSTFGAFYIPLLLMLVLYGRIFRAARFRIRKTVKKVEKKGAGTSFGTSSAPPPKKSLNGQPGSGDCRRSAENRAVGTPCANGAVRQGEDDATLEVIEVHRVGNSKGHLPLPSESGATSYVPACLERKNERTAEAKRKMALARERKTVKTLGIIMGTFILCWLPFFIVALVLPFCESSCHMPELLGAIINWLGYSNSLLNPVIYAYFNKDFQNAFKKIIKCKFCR

Rattus norvegicus [7] = assay: Behavioral effect expressed as catalepsy test in rats, po; NA=Not active; format: functional, organism-based
Summary of the method: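 Rats dosed orally; front paws placed on an elevated bar, time (s) paws stayed on bar recorded over three consecutive 1-min trials, retested 2 h postdose. Value is mean response time for third trial.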

Rattus norvegicus [8] = assay: Compound was tested for the levels of striatal dopamine synthesis in rat after a dosage of 10 mg/kg intraperitoneally and expressed as % of control animals; format: functional; settings: route intraperitoneal
Mus musculus = assay: Behavioral effect expressed as reversal of prepulse inhibition of acoustic startle in mice, ip; active at 30 mg/kg; format: functional, organism-based; set-up: dose 30 mg/kg
Summary of the method: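 Vehicle or test compound given ip 15 min before sc saline or apomorphine (0.25 mg/kg); 30-min session of 90 trials after 5-min 70 dB white-noise acclimation, prepulses 2–16 dB over background (20 ms), startle pulses 40 ms. %PPI from 16-dB prepulse; t-test; minimal effective dose reported.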

[9] = molecular target: Dopamine D2 receptor (Homo sapiens); assay: Binding affinity using [3H]spiperone against cloned human Dopamine receptor D2L expressed in CHO-K1 cells
[10] = molecular target: T2, D(4) dopamine receptor (Homo sapiens); assay: Ratio of receptor binding towards D2 to D4 receptor
Summary of the method: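 Ki from [3H]spiperone displacement at cloned human D2L and D4.2 receptors expressed in CHO-K1 cells. Six concentrations run in triplicate, fitted by nonlinear regression. Ratio taken as D2L Ki over D4.2 Ki.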

[11] = molecular target: T2, D(4) dopamine receptor (Homo sapiens); assay: Compound was tested for the inhibition of [3H]-thymidine uptake in CHO p-5 cells transfected with Dopamine receptor D4.2; format: functional, cell-based
Rattus norvegicus [12] = assay: Compound was tested for the levels of striatal dopamine synthesis in rat after a dosage of 10 mg/kg intraperitoneally and expressed as % of control; format: functional; settings: route intraperitoneal
Summary of the method: (§1)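 Rats given drug 10 mg/kg ip 60 min before and NSD 1015 (decarboxylase inhibitor) 30 min before decapitation; striatal and hippocampal DOPA by HPLC with electrochemical detection, as percentage increase over control; mean of 4 animals.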

Rattus norvegicus [13] = assay: Compound was tested for the levels of hippocampal dopamine synthesis in rat after a dosage of 10 mg/kg intraperitoneally and expressed as % of control; format: functional, Hippocampus; settings: route intraperitoneal; summary of the method: as §1

Compound | Ki (D(4) dopamine receptor) [nM] | Ki [9] [nM] | further results
O=c1ccc2ccc(CN3CCC(c4ccccc4)CC3)cc2o1 | 19 | – | –
Cc1cccc(N2CCN(Cc3ccc4oc(=O)ccc4c3)CC2)c1 | 74 | – | –
CCN(CCNc1ccccc1)Cc1ccc2ccc(=O)oc2c1 | 410 | – | –
CC(C)(C)c1ccc(N2CCN(Cc3ccc4ccc(=O)oc4c3)CC2)cc1 | 227 | – | –
O=c1ccc2ccc(CN3CCN(c4ccc(F)cc4)CC3)cc2o1 | 59 | – | –
O=c1ccc2ccc(CNCCNc3ccccc3)cc2o1 | – | – | Ki [1]: > 4350 nM; ED50 (Rattus norvegicus [2]): 3 mg/kg; Intrinsic activity [3]: 0%; Control (Rattus norvegicus [4]): 32%; Ki (D(3) dopamine receptor): 424 nM; Control (Rattus norvegicus [5]): inactive; Ki [6]: 3710 nM; Control (Rattus norvegicus [7]): inactive; Control (Rattus norvegicus [8]): 20%; Behavioral effect (Mus musculus): Active
Cc1ccc(N2CCN(Cc3ccc4ccc(=O)oc4c3)CC2)cc1Cl | 6.9 | 5882 | Intrinsic activity [3]: 0%; Control (Rattus norvegicus [4]): 27%; Control (Rattus norvegicus [8]): 19%; Ratio [10]: 852
O=c1ccc2ccc(CN3CCN(c4ccc(Cl)cc4)CC3)cc2o1 | 93 | – | –
Cc1ccc(NCCNCc2ccc3ccc(=O)oc3c2)cc1 | – | – | Intrinsic activity [3]: 0%
O=c1ccc2ccc(CN3CCN(c4ccccc4)CC3)cc2o1 | 27 | 5300 | –
Cc1cccc(N2CCN(Cc3ccc4ccc(=O)oc4c3)CC2)c1 | 32 | 4400 | –
CCN(CCNCc1ccc2ccc(=O)oc2c1)c1ccccc1 | 2660 | – | –
Cc1ccc(N2CCN(Cc3ccc4ccc(=O)oc4c3)CC2)cc1C | 14 | 433 | –
O=c1ccc2ccc(CN3CC=C(c4ccccc4)CC3)cc2o1 | 4.4 | 121 | –
Cc1ccccc1N1CCN(Cc2ccc3ccc(=O)oc3c2)CC1 | 16 | 1940 | –
COc1ccc(N2CCN(Cc3ccc4ccc(=O)oc4c3)CC2)cc1 | 75 | – | –
Cc1ccc(N2CCN(Cc3ccc4oc(=O)ccc4c3)CC2)cc1 | 11 | 5836 | Intrinsic activity [11]: 0%; Control (Rattus norvegicus [12]): 22%; Control (Rattus norvegicus [13]): -16%
